These results are taken from paper PMC8530377 (Journal of medicinal chemistry, 2021).

The target in one series is hMOR (human MOR) (Homo sapiens, UniProt P35372). Kind of series: biochemical. The class given is binding.
The next series concerns the target hMOR (Gi-1) (Homo sapiens, UniProt P35372). Kind of series: cell-based. The note with it: for Emax: read-out: Gi-1 Emax.
In another series the target is hMOR (GoA and GoB) (Homo sapiens, UniProt P35372). Kind of series: cell-based. The note with it: read-out: Emax at GoA and GoB.
The target of the next series is hMOR (Gz) (Homo sapiens, UniProt P35372). Kind of series: cell-based. The note with it: read-out: Emax at Gz.
In another series the target is hMOR (β-arrestin2) (Homo sapiens, UniProt P35372). Briefly: cell-based. The conditions noted are these: for Emax: read-out: β-arrestin2 recruitment Emax (BRET). (Activated receptors often draw arrestin, which recruitment assays turn into a signal.)
The next series concerns the target hMOR (β-arrestin1) (Homo sapiens, UniProt P35372). The class given is cell-based.
Another series addresses murine MOR (Mus musculus, UniProt P42866). Kind of series: BRET-based Nb33 recruitment assay, mMOR. The format is cell-based. The note with it: for Nb33 recruitment efficacy at murine MOR: HEK293-T cells, compared to DAMGO.
Series [1] deals with GABAA receptor-mediated IPSCs in VTA neurons. Briefly: Whole cell electrophysiology, evoked IPSCs in VTA neurons of acute brain slices. The conditions noted are these: 10 μM; compared to 5 μM DAMGO and 10 μM morphine. The format is cell-based, rat.
A further series deals with DOR. Kind of series: BRET Gi-1 activation assay at DOR. The format is cell-based. The essentials: (§1)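 Cells were plated in 6-well dishes (700,000–800,000 cells/well) or 10 cm dishes and transfected 2–4 h later with receptor:Gα-RLuc8:Gβ:Gγ-GFP2 at 1:1:1:1. The next day they were replated on poly-D-lysine 96-well plates (30,000–50,000 cells/well). One day later, in HBSS + 20 mM HEPES pH 7.4 with coelenterazine 400a, cells equilibrated 5 min, then drug 5 min. BRET2 ratio was GFP2 (510 nm)/RLuc8 (395 nm), sixth of six serial reads.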
In general terms: BRET reads energy transfer from a luciferase to a nearby fluorophore.

The subject of another series is KOR. Briefly: BRET Gi-1 activation assay at KOR. The format is cell-based. The method in brief: as §1
Another series concerns the target hMOR (Homo sapiens, UniProt P35372). Kind of series: cell-based.
Series [2] concerns MOR KO, KOR KO and DOR KO mice. Kind of series: 55 °C tail withdrawal antinociception in opioid receptor knock-out mice. The note with it: 10 mg/kg, sc, relative to WT. The class given is in vivo, mouse.
The subject of series [3] is mice. Kind of series: Respiratory rate, CLAMS. The format is in vivo, mouse.
The test system of series [4] is mice. Briefly: Locomotor effect, CLAMS. The class given is in vivo, mouse.
Series [5] relates to C57BL/6J mice. The conditions noted are these: mouse, in vivo.
The next series relates to MOR. The note with it: cited from earlier work.
The test system of series [6] is C57BL/6J mice. The note with it: sc; cited from earlier work.
The mark [7] stands for this setting: 45 mg/kg, sc (15-fold antinociceptive ED50).

Sequence of murine MOR (P42866 whole entry): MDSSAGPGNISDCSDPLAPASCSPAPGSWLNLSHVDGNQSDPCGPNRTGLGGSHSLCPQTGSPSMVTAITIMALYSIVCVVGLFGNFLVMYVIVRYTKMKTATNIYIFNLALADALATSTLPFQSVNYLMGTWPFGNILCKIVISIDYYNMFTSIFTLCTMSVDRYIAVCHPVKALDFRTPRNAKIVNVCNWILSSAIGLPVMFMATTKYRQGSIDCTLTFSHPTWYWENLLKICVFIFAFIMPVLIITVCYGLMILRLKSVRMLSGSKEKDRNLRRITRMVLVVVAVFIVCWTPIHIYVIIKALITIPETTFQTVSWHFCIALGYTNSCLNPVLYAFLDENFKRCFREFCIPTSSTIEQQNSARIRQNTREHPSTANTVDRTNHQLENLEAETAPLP
Sequence of hMOR (β-arrestin2) (P35372 whole entry): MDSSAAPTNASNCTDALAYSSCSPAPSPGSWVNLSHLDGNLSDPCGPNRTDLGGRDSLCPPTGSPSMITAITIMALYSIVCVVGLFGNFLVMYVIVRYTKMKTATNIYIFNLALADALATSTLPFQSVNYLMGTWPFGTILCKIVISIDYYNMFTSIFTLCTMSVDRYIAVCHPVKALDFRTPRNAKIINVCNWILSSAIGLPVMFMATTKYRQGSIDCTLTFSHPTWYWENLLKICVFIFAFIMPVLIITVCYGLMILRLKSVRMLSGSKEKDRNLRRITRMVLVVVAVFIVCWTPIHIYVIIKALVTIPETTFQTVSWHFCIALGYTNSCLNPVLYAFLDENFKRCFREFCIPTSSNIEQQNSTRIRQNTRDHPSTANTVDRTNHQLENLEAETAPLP
Sequence of hMOR (Gi-1) (P35372 whole entry): as above
Sequence of hMOR (Gz) (P35372 whole entry): as above
Sequence of hMOR (GoA and GoB) (P35372 whole entry): as above
Sequence of hMOR (β-arrestin1) (P35372 whole entry): as above
Sequence of hMOR (human MOR) (P35372 whole entry): as above
Sequence of hMOR (P35372 whole entry): as above

For the compound `CC[C@@H]1CN2CC[C@@]3(O)C(=Nc4cccc(-c5ccccc5)c43)[C@@H]2C[C@@H]1/C(=C\OC)C(=O)OC` [Compound 4, Methyl(E)-2-((2S,3S,7aS,12bS)-3-ethyl-7a-hydroxy-8-phenyl-1,2,3,4,6,7,7a,12b-octahydroindolo[2,3-a]quinolizin-2-yl)-3-methoxyacrylate], the inhibition constant Ki at hMOR (human MOR) was 15 to 17 nM. The Emax is 60 to 70% at hMOR (Gi-1); 63 to 75% at hMOR (GoA and GoB); 79 to 86% on hMOR (Gz); < 10% on hMOR (β-arrestin2). On hMOR (β-arrestin2), the “β-arrestin2 recruitment (BRET), words” value is given as “not measurable”. For the same compound, on hMOR (β-arrestin1), the “β-arrestin1 recruitment (BRET), words” value is on record as “failed to show recruitment”. The “Nb33 recruitment efficacy at murine MOR” value at murine MOR was 15–18%. For the same compound, in series [1], the “mean inhibition of evoked IPSCs” value is on record as “smaller”.

The compound `CC[C@@H]1CN2CC[C@@]3(O)C(=Nc4cccc(C)c43)[C@@H]2C[C@@H]1/C(=C\OC)C(=O)OC` [Compound 5, Methyl(E)-2-((2S,3S,7aS,12bS)-3-ethyl-7a-hydroxy-8-methyl-1,2,3,4,6,7,7a,12b-octahydroindolo[2,3-a]quinolizin-2-yl)-3-methoxyacrylate] showed a Ki on hMOR (human MOR) of 15 to 17 nM. Further, the Emax on hMOR (Gi-1) is 60 to 70%; at hMOR (GoA and GoB), 63 to 75%; on hMOR (Gz), 79 to 86%; at hMOR (β-arrestin2) it was < 10%. For the same compound, the “β-arrestin2 recruitment (BRET), words” value on hMOR (β-arrestin2) is “not measurable”. For the same compound, the “β-arrestin1 recruitment (BRET), words” value at hMOR (β-arrestin1) was “failed to show recruitment”. Moreover, at murine MOR, the “Nb33 recruitment efficacy at murine MOR” value is 15–18%. Further, the “mean inhibition of evoked IPSCs” value in series [1] is recorded as “smaller”.

In the case of `CC[C@@H]1CN2CC[C@@]3(O)C(=Nc4cccc(-c5ccoc5)c43)[C@@H]2C[C@@H]1/C(=C\OC)C(=O)OC` [Compound 6 (SC13), Methyl(E)-2-((2S,3S,7aS,12bS)-3-ethyl-8-(furan-3-yl)-7a-hydroxy-1,2,3,4,6,7,7a,12b-octahydroindolo[2,3-a]quinolizin-2-yl)-3-methoxyacrylate], the EC50 on hMOR (Gi-1) is 145 nM; at hMOR it was 730 nM; on murine MOR, 12 nM. Besides, the Emax at hMOR (Gi-1) was 60 to 70%; at hMOR (GoA and GoB) it was 63 to 75%; on hMOR (Gz), 79 to 86%; on hMOR (β-arrestin2), < 10%. Further, on hMOR (β-arrestin2), the “β-arrestin2 recruitment (BRET), words” value is on record as “not measurable”. For the same compound, the “β-arrestin1 recruitment (BRET), words” value at hMOR (β-arrestin1) is “failed to show recruitment”. In addition, the “fold lower potency at DOR versus MOR, Gi-1 activation” value with DOR was ~ 100 fold. The “fold lower potency at KOR versus MOR, Gi-1 activation” value with KOR is reported as ~ 100 fold. In addition, the “mean inhibition of evoked IPSCs” value in [1] is listed as “smaller”. In addition, the “antinociception in MOR KO mice” value in [2] is on record as “significantly reduced”. Also, in series [2] (p = 0.058), the “antinociception in KOR KO mice” value is listed as “remained intact”. Also, in [2] (p = 0.13), the “antinociception in DOR KO mice” value was “remained intact”. Besides, the “respiratory effects (breath rate)” value in the series on mice [3] (setting [7]) is on record as “no statistically significant respiratory effects”. The locomotor effect entry in the series with mice [4] (setting [7]) was “no hyperlocomotion”. Moreover, the “place conditioning (CPP/CPA)” value in the series on C57BL/6J mice [5] is “no signs of CPP or CPA”.

With `C[C@@H](Cc1ccsc1)NC(=O)NC[C@H](Cc1ccc(O)cc1)N(C)C` [PZM21], in the series on MOR, the “Nb33 recruitment efficacy (literature)” value is listed as 38%.

For `COc1ccsc1CNCC[C@@]1(c2ccccn2)CCOC2(CCCC2)C1` [TRV130], the “Nb33 recruitment efficacy (literature)” value in the series with MOR was 42%.

For `CN1CC[C@]23c4c5ccc(O)c4O[C@H]2[C@@H](O)C=C[C@H]3[C@H]1C5` [morphine, reference compound], the “respiratory effects (breath rate)” value in the series with mice [3] (30 mg/kg, sc) was “significant respiratory depression for 60 min”. Moreover, in the series on mice [4] (10 and 30 mg/kg, sc (5-fold and 15-fold ED50)), the locomotor effect result was “hyperlocomotion effects”. The “place conditioning (CPP/CPA)” value in the series on C57BL/6J mice [5] is on record as “showed CPP”. In the series on C57BL/6J mice [6], the “antinociception ED50 (95% CI), literature” value is 2.48 (1.57–3.87) mg/kg.

Usually Ki stands for the equilibrium dissociation constant of an inhibitor or competing ligand from its target. As a reminder, the Emax is the greatest response seen or fitted, relative to the assay's reference. As a reminder, the EC50 is the concentration needed to bring the measured effect to its halfway point. Read a high EC50 as a need for much substance.
